Twelve molecules from ChEMBL document CHEMBL1122670, “Synthesis of previously inaccessible quinazolines and 1,4-benzodiazepines as potential anticonvulsants” (J Med Chem, 1984) can be followed below.

Molecules are shown by their SMILES. Values joined by “and” are separate entries in the source; they are usually repeats but may differ in a detail not shown here. Equal values may be shown once. Active and inactive are the calls of the source.

The subject of data set [1] is Mus musculus. Nature of the data set: Evaluated for seizure threshold test at a dose 300 mg/kg & MMT is the maximal metrazole threshold to tonic flexion; I - inactive. The class given is functional, organism-based. More on the design: dose 300 mg/kg. The method, boiled down:
(§1)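 At 0.5 h (some at 1 or 4 h), 0.5% pentylenetetrazol in 0.9% NaCl with 0.001% heparin was infused into the tail vein at 6.31 μL/s. Time to 3 s persistent clonus (MST) or tonic flexion (MMT) was converted to mg/kg, reported as % change vs controls, Student's t test.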

Data set [2] addresses GABA-A receptor; anion channel (Mus musculus) (UniProt Q8BHJ7+P26048+Q8QZW7+P50571+Q9R0Y8+P22723+A2AMW3+P62812+Q9JLF1+P26049+P22933+Q9D6F4+P63080+P27681+P16305). The data set is described as follows: Inhibition of binding to GABA-A central benzodiazepine receptor (inactive). The class given is protein-complex assay.
The nature of data set [3]: Compound was evaluated for median lethal dose. In kind it is ADME, organism-based. The note with it: mouse, in vivo.
Data set [4] relates to Mus musculus. The data set is described as follows: Evaluated for seizure threshold test at a dose 300 mg/kg & MST is the metrazole seizure threshold to persistent clonus. The class given is functional. The method, boiled down: as §1
Data set [5] has as its system Mus musculus. Nature of the data set: Evaluated for seizure threshold test at a dose 100 mg/kg & MMT is the maximal metrazole threshold to tonic flexion; I = inactive. The arrangement: dose 100 mg/kg. The class given is functional, organism-based. The method, boiled down:
as §1

Data set [6] concerns Mus musculus. The data set is described as follows: Evaluated for seizure threshold test at a dose 100 mg/kg & MST is the metrazole seizure threshold to persistent clonus; I = inactive. In kind it is functional, organism-based. The arrangement: dose 100 mg/kg. The method, boiled down:
as §1

The nature of data set [7]: Compound was determined in rotarod test and expressed as TD50. In kind it is ADME, organism-based. The note with it: mouse, in vivo. The method, boiled down: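 ADD Program screen in mice. Doses of 30, 100, 300 and 600 mg/kg were given, four animals per dose, with tests at 30 min and at 4 h. sc Met endpoint: no threshold seizure (single clonic spasm of 5 s) after an sc convulsant dose 99 of pentylenetetrazol. Rotorod assessed acute neurotoxicity.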
On the technique in general: The rotarod test checks motor coordination on a turning rod.

Data set [8] has as its system Mus musculus. Nature of the data set: Effective dose (ED50) was determined in sc Met (pentylenetetrazole) seizure threshold test. The class given is functional. The method, boiled down:
(§2)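 ADD Program screen in mice. Doses of 30, 100, 300 and 600 mg/kg were given, four animals per dose, with tests at 30 min and at 4 h. sc Met endpoint: no threshold seizure (single clonic spasm of 5 s) after an sc convulsant dose 99 of pentylenetetrazol. Rotorod assessed acute neurotoxicity. ED50/TD50 were estimated graphically; Litchfield-Wilcoxon 95% confidence limits were added for selected cases.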

Data set [9] relates to Mus musculus. The data set is described as follows: Effective dose (ED50) was determined in sc Met (pentylenetetrazole) seizure threshold test; I = Inactive. In kind it is functional, organism-based. The method, boiled down: as §2
Data set [10] deals with Mus musculus. The data set is described as follows: Evaluated for seizure threshold test at a dose 25 mg/kg &MMT is the maximal metrazole threshold to tonic flexion; I = Inactive. In kind it is functional, organism-based. More on the design: dose 25 mg/kg. The method, boiled down: (§3)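 0.5% pentylenetetrazol (with 0.9% NaCl and 0.001% heparin) was infused into a lateral tail vein at 6.31 μL/s. Time to 3 s of persistent clonus (MST) or hindlimb tonic flexion (MMT) was converted to mg/kg infused. Tested at 0.5 h (some at 4 h or 1 h). Results are % change from controls, by Student's t test.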

Data set [11] has as its system Mus musculus. The data set is described as follows: Evaluated for seizure threshold test at a dose 25 mg/kg &MST is the metrazole seizure threshold to persistent clonus; I = Inactive. The class given is functional, organism-based. More on the design: dose 25 mg/kg. The method, boiled down:
as §3

The species named for data set [12] is Mus musculus. The data set is described as follows: Compound was determined in rotarod test and expressed as TD50; I = Inactive. The class given is ADME, organism-based. The note with it: in vivo. The method, boiled down:
as §2

Data set [13] deals with Mus musculus. Nature of the data set: Evaluated for seizure threshold test at a dose 75 mg/kg &MMT is the maximal metrazole threshold to tonic flexion. In kind it is functional. The method, boiled down: as §3
For data set [14], the system named is Mus musculus. The data set is described as follows: Evaluated for seizure threshold test at a dose 75 mg/kg &MST is the metrazole seizure threshold to persistent clonus; I = Inactive. The class given is functional, organism-based. More on the design: dose 75 mg/kg. The method, boiled down:
as §3

Data set [15] deals with Mus musculus. The data set is described as follows: Effective dose (ED50) was determined in sc Met (pentylenetetrazole) seizure threshold test; I = Inactive at all doses including 600 mg/kg. More on the design: dose 600 mg/kg. The class given is functional, organism-based. The method, boiled down: as §2
Data set [16] relates to Mus musculus. Nature of the data set: Evaluated for seizure threshold test at a dose 0.2 mg/kg &MST is the metrazole seizure threshold to persistent clonus. In kind it is functional. The method, boiled down:
as §1

The subject of data set [17] is Mus musculus. Nature of the data set: Evaluated for seizure threshold test at a dose 1.0 mg/kg &MST is the metrazole seizure threshold to persistent clonus. The class given is functional. The method, boiled down: as §1
The test system of data set [18] is Mus musculus. Nature of the data set: Evaluated for seizure threshold test at a dose 1.0 mg/kg &MMT is the maximal metrazole threshold to tonic flexion. In kind it is functional. The method, boiled down:
as §1

In data set [19] the test system is Mus musculus. The data set is described as follows: Evaluated for seizure threshold test at a dose 0.2 mg/kg &MMT is the maximal metrazole threshold to tonic flexion. The class given is functional. The method, boiled down: as §1
Data set [20] has as its system Mus musculus. Nature of the data set: Evaluated for seizure threshold test at a dose 100 mg/kg & MMT is the maximal metrazole threshold to tonic flexion; I - inactive. In kind it is functional, organism-based. The arrangement: dose 100 mg/kg. The method, boiled down:
as §3

For data set [21], the system named is Mus musculus. Nature of the data set: Evaluated for seizure threshold test at a dose 100 mg/kg & MST is the metrazole seizure threshold to persistent clonus. In kind it is functional. The note with it: 100 mg/kg. The method, boiled down: as §1
Data set [22] deals with Mus musculus. Nature of the data set: Evaluated for seizure threshold test at a dose 100 mg/kg & MMT is the maximal metrazole threshold to tonic flexion. In kind it is functional. The method, boiled down:
as §1

Data set [23] has as its system Mus musculus. Nature of the data set: Evaluated for seizure threshold test at a dose 1 mg/kg &MMT is the maximal metrazole threshold to tonic flexion. In kind it is functional. The method, boiled down:
as §1

Data set [24] has as its target GABA-A receptor; anion channel. Nature of the data set: Binding affinity for umolar GABA-A central benzodiazepine receptor. In kind it is protein-complex assay, Mus musculus.
The subject of data set [25] is Mus musculus. Nature of the data set: Evaluated for seizure threshold test at a dose 1 mg/kg &MST is the metrazole seizure threshold to persistent clonus. The class given is functional. The method, boiled down:
as §1

Data set [26] has as its system Mus musculus. Nature of the data set: Evaluated for seizure threshold test at a dose 30 mg/kg &MST is the metrazole seizure threshold to persistent clonus; I = Inactive. The class given is functional, organism-based. More on the design: dose 30 mg/kg. The method, boiled down: as §3
Data set [27] has as its system GABA-A receptor; anion channel. Nature of the data set: Inhibition of binding to GABA-A central benzodiazepine receptor (Inactive). The class given is protein-complex assay, Mus musculus.
In data set [28] the test system is Mus musculus. Nature of the data set: Evaluated for seizure threshold test at a dose 30 mg/kg &MMT is the maximal metrazole threshold to tonic flexion. The class given is functional. The method, boiled down: as §1
Data set [29] has as its system Mus musculus. The data set is described as follows: Evaluated for seizure threshold test at a dose 300 mg/kg &MMT is the maximal metrazole threshold to tonic flexion. In kind it is functional. The method, boiled down: as §3
Data set [30] concerns Mus musculus. The data set is described as follows: Evaluated for seizure threshold test at a dose 300 mg/kg &MST is the metrazole seizure threshold to persistent clonus. The class given is functional. The method, boiled down:
as §1

Broadly, the TD50 is the 50% point of the dose-response relation for the toxic effect studied. Low values mean greater toxicity, high ones lower toxicity. As a reminder, the ED50 is the dose that gives a 50% effect, or the effect in half of the subjects. By Ki is commonly meant the equilibrium dissociation constant of an inhibitor or competing ligand from its target. Read a high Ki as a looser hold on the target.

Consider `Cc1cc2c(c(C#N)c1C)NC(=O)CN=C2c1ccccc1`, for which the Change entry in data set [1], in data set [2], in data set [5] and in data set [6] was “inactive” each time. Also, the LD50 in data set [3] (read-out: LD) was more than 2 mg/kg. Further, the Change in data set [4] is 44%. For the same molecule, the TD50 in [7] is more than 1000 mg/kg. Besides, the ED50 in data set [8] turned out to be 370 mg/kg.

In the case of `Cc1cc2c(-c3ccccc3F)ncnc2c(C#N)c1C`, the ED50 result in data set [9] is “inactive”. Besides, the Change result in [10] and in [11] was “Not significant” in each case. In data set [12], the TD50 result is “Not Active”.

Turning to `Cc1cc2c(-c3ccccc3)ncnc2c(C#N)c1C`, the ED50 entry in [9] was “inactive”. Also, the Change entry in data set [10] and in [11] was “Not significant” each time. Moreover, the TD50 result in data set [12] is on record as “Not Active”.

With `Cc1cc2c(c(C#N)c1C)NC(=O)NC2C` (centres undefined), the Change in [13] is -16%; in data set [14], “Not significant”. In [7], this molecule came in with a TD50 of 300 mg/kg. For the same molecule, in data set [15], the ED50 result is “inactive”.

As for `Cc1cc2c(-c3ccccc3F)nc(O)nc2c(C#N)c1C`, the ED50 entry in [9] is “inactive”. In addition, the Change result in data set [10] and in data set [11] was “Not significant” throughout. Moreover, in data set [12], the TD50 entry is “Not Active”.

Consider `Cc1cc(C(=O)c2ccccc2Cl)c(N)c(C#N)c1C`, for which, in [9], the ED50 entry is “inactive”. The Change entry in [10] and in [11] was “Not significant” in each case. Also, in [12], the TD50 entry is given as “Not Active”.

For the molecule `CN1C(=O)CN=C(c2ccccc2)c2cc(Cl)ccc21` [DIAZEPAM], the Change was 50% in [16], 60% in data set [17], 40% in data set [18] and 15% in [19]. For the same molecule, the TD50 in data set [7] is 7.3 mg/kg. The same molecule returned an ED50 in data set [8] of 0.17 mg/kg.

In the case of `Cc1cc2c(C)nc(O)nc2c(C#N)c1C`, the ED50 result in data set [9] is “inactive”. In addition, the Change entry in data set [10] and in data set [11] was “Not significant” each time. Besides, the TD50 result in data set [12] was “Not Active”.

In the case of `Cc1cc(C(=O)c2ccccc2)c(NC(=O)CBr)c(C#N)c1C`, in data set [20], the Change result was “inactive”. Also, the TD50 in data set [7] stood at 600 mg/kg. Besides, the Change in data set [21] is 70% and 37%; in [22], 49%. Also, in data set [8], the ED50 amounted to 480 mg/kg.

For the molecule `O=C1CN=C(c2ccccc2)c2cc(Cl)ccc2N1` [NORDAZEPAM], the Change in data set [16] is on record as 48%; in data set [23], 35%; in data set [25] it was 70%. Also, affinity in data set [24] was put at a Ki of 73 µM. Also, it took a dose of 0.28 mg/kg to reach the 50% effect level in data set [8] (ED50). The Change result in data set [19] is “inactive”.

`Cc1cc2c(C)ncnc2c(C#N)c1C` registered an LD50 in data set [3] of 150 mg/kg. The Change result in data set [26] was “inactive”. Also, in data set [7], the TD50 is 45 mg/kg. The IC50 entry in [27] was “Not Active”. Also, the ED50 result in [15] is “inactive”. In addition, the Change in [28] is -24%.

Take `CC(=O)c1cc(C)c(C)c(C#N)c1N`: the Change in [29] was 13%; in data set [30], 15%. The molecule also returned a TD50 in [7] of more than 600 mg/kg. In [8], the ED50 amounted to 300 mg/kg.
